Paper PMC2212267 (The Journal of Experimental Medicine, 1998)
Where no end group is shown, it is not given here. 5,6‑carboxyfluorescein = 5,6-carboxyfluorescein

Tests used:
I-A^k = I-A^k (Mus musculus, UniProt P01910+P06343); assay: FACS binding of biotinylated MBP peptides to live L cell transfectants; conditions: β9 mutant I-A^k H9V; among 4A, 4E, 4Y; Fig. 1 a
Summary of the method: (§1)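 Live L cell transfectants (wild-type or β9-mutant I-A, 5 × 10^5 cells) washed, then incubated 4 h at 37°C, 7% CO2 with 200 μM biotinylated MBP analogue in RPMI 1640/1% BSA. Washed twice, then streptavidin–Quantum red/PE for 20 min on ice. MHC level read with FITC anti-Aβk,u mAb 10-2.16; propidium iodide viability stain. Net binding is mean fluorescence minus nontransfected L cells plus peptide, divided by FITC signal, then normalized to 4A peptide on wild-type transfectant.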

I-A^u [1] = biological target: T1, I-A^u (Mus musculus, UniProt P06344+P14438); assay: as above; conditions: wild-type I-A^u; among 4A, 4E, 4Y; Fig. 1 a
T1 sequence (P14438 1-227): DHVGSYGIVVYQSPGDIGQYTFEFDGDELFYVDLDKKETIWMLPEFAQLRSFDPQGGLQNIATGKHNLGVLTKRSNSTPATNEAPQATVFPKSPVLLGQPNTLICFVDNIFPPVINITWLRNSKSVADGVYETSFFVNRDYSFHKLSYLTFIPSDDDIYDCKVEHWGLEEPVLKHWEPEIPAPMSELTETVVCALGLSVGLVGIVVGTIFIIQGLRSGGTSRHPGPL
T1 sequence (P06344 28-263): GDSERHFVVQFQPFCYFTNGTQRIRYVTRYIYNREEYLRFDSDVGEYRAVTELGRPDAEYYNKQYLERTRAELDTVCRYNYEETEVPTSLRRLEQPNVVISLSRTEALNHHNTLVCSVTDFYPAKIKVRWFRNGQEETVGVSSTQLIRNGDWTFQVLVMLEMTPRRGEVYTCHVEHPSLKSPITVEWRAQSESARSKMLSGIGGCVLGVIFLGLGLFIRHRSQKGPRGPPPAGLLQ
Summary of the method: as §1

[2] = test system: MBP-responsive T cell lines; assay: Proliferation responses of MBP-responsive T cell lines; type: cell-based; conditions: unpublished data (Rabinowitz, J.D.)
I-A^u [3] = biological target: T1, I-A^u; assay: Peptide dissociation kinetics from purified MHC protein; type: binding; conditions: fluorescein-labeled peptide, pH 5.3, 37°C, HPSEC; Fig. 4 b
[4] = biological target: I-A^k class II MHC protein, wild type, on L cell transfectants (mouse); assay: flow cytometry on cells
[5] = biological target: I-A^u class II MHC protein, purified (mouse); assay: peptide dissociation kinetics followed by HPSEC with fluorescence detection

I-A^k, sequence (P01910 24-256): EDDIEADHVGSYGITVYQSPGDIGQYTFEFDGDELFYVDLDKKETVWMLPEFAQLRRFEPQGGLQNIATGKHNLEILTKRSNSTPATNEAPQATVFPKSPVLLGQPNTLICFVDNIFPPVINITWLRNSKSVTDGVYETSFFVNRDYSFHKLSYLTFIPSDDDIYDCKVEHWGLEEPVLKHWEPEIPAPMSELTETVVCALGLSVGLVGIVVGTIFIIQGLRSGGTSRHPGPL
I-A^k, sequence (P06343 28-263): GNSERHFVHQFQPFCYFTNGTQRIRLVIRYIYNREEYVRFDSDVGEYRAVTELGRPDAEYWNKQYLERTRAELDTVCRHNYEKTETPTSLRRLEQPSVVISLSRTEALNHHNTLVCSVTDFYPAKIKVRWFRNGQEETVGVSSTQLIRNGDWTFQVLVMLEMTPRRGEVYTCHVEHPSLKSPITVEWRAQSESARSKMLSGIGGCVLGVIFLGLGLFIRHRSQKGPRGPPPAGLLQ

In the case of “4Y: MBP peptide with residue 4 lysine replaced with tyrosine (Ac-ASQYRPSQRHGSK-biotin)”, the “peptide preference of I-A^k H9V in FACS binding” value (I-A^k) is reported as “prefers” and the “peptide preference of I-A^u in FACS binding” value (I-A^u [1]) is reported as “prefers”.

For ISQAVAASQKRPSQRSKY [ova-MBP], the “proliferation responses of a series of MBP-responsive T cell lines” value [2] was “abrogated proliferation responses” and the “slower dissociation from I-A^u than wild-type MBP Ac1-12” value (I-A^u [3]) was roughly 80 fold.

ISQAVAASQYRPSQRSKY [ova-MBP K4Y] was tested, and the “proliferation responses of a series of MBP-responsive T cell lines” value [2] was “abrogated proliferation responses”.

B1: biotinylated MBP Ac1-13 K4E (rat MBP sequence) (peptide)
peptide: Ac-ASQERPSQRHGSK-biotin
B1 was tested, and the fold improvement of binding over MBP Ac1-11 4A [4] was 2 fold and the fold improvement of binding over wild-type MBP [4] was greater than 20 fold.

B2: ova-MBP (NH2-terminally extended MBP peptide), fluorescein-labelled (peptide)
peptide: {5,6‑carboxyfluorescein}-ISQAVAASQKRPSQRSKY
With B2 the fold slower dissociation than wild-type MBP Ac1-12 [5] was 80 fold.

B3: ova-MBP K4Y, fluorescein-labelled (peptide)
peptide: {5,6‑carboxyfluorescein}-ISQAVAASQYRPSQRSKY
In the case of B3, the dissociation half-time (t 1/2) [5] is reported as greater than 200 h and the fold increase in stability of binding over wild-type MBP [5] is reported as greater than 1000 fold.
